Experimental findings from ChEMBL document CHEMBL1944553, “Structure-activity relationships of truncated C2- or C8-substituted adenosine derivatives as dual acting A₂A and A₃ adenosine receptor ligands” (J Med Chem, 2012) are described below.

Assay [1] has as its target T1, Adenosine receptor A3 (Homo sapiens) (UniProt P0DMS8).
T1 sequence (whole entry): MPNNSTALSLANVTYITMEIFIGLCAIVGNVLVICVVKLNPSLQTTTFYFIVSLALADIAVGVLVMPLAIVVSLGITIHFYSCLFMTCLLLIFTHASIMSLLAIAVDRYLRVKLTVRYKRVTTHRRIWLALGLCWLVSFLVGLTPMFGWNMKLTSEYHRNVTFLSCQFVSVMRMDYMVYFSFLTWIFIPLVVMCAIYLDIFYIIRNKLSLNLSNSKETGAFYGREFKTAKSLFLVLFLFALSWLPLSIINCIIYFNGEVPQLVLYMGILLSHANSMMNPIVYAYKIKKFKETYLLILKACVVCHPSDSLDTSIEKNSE
The assay can be described thus: Partial agonist activity at human recombinant adenosine A3 receptor expressed in CHO cells assessed as inhibition of forskolin-stimulated cAMP production at 10 uM incubated for 30 mins prior to forskolin addition by enzyme immunoassay relative to C1-IB-MECA. The class given is functional, cell-based. For orientation: Cyclic AMP is a second messenger, typically raised through Gs and lowered through Gi signalling.

In assay [2] the target is T1, Adenosine receptor A3 (Homo sapiens). The assay can be described thus: Competitive antagonist activity at human recombinant adenosine A3 receptor expressed in CHO cells assessed as inhibition of C1-IB-MECA-induced cAMP production preincubated for 30 mins prior to forskolin addition by enzyme immunoassay. It is filed as functional, cell-based.
The target of assay [3] is T2, Adenosine receptor A2a (Homo sapiens, UniProt P29274). The assay can be described thus: Agonist activity at human recombinant adenosine A2A receptor expressed in CHO cells assessed as induction of cAMP production at 10 uM after 30 mins by enzyme immunoassay relative to NECA. It is filed as functional, cell-based.
T2 sequence (P29274 whole entry): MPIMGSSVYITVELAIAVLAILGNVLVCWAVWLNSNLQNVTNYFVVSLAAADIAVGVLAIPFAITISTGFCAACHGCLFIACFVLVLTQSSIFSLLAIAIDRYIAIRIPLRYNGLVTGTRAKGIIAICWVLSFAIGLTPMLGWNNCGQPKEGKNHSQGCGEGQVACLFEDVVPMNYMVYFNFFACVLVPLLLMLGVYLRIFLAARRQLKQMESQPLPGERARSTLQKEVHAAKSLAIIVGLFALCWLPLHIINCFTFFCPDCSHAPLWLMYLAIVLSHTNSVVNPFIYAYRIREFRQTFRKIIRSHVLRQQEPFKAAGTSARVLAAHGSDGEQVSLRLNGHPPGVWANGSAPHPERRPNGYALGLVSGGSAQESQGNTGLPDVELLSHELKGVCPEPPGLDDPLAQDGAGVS
The target of assay [4] is T2, Adenosine receptor A2a. The assay can be described thus: Agonist activity at human recombinant adenosine A2A receptor expressed in CHO cells assessed as induction of cAMP production after 30 mins by immunoassay. The class given is functional, cell-based.
The target in assay [5] is T3, Adenosine receptor A2b (Homo sapiens) (UniProt P29275).
T3 sequence (whole entry): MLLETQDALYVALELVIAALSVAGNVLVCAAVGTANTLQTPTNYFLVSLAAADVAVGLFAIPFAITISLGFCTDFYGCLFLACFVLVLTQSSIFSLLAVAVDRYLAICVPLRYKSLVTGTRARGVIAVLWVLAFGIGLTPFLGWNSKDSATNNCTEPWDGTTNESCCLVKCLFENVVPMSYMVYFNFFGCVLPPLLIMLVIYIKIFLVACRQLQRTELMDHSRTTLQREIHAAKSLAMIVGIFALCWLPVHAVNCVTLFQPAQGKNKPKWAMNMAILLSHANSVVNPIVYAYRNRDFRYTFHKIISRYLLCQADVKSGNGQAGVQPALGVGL
The assay can be described thus: Agonist activity at human recombinant adenosine A2B receptor expressed in CHO cells assessed as induction of cAMP production at 10 uM after 30 mins by immunoassay relative to NECA. The class given is functional, cell-based.

A further assay has as its target T4, Adenosine receptor A1 (Homo sapiens, UniProt P30542).
T4 sequence (P30542 whole entry): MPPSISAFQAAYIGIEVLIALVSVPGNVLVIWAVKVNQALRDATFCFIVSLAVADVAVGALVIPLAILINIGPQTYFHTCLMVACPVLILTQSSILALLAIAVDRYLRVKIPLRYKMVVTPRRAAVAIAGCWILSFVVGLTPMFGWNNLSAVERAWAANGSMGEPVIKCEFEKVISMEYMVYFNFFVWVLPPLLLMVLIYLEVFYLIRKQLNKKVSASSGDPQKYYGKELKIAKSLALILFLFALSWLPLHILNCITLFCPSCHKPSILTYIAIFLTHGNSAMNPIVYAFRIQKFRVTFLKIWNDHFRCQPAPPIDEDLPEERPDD
As to the kind of experiment: Displacement of [3H]R-PIA from human recombinant adenosine A1 receptor expressed in CHO cells after 60 mins by […]. The class given is cell-based. The procedure, abridged: (§1)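 Membranes (40 µg/tube) from CHO cells stably expressing human A1AR, incubated with 1 nM [3H]R-PIA at 25 °C for 60 min in 50 mM Tris-HCl pH 7.4 with 10 mM MgCl2. Nonspecific binding set with 10 µM NECA. GF/B filtration.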
On the technique in general: In a radioligand displacement assay an active substance lowers the binding of a labelled ligand.

The target in another assay is T5, Adenosine receptor A3 (Homo sapiens, UniProt P0DMS8).
T5 sequence (P0DMS8 whole entry): T1 sequence (whole entry)
As to the kind of experiment: Displacement of [125I]I-AB-MECA from human adenosine A3 receptor expressed in CHO cells after 60 mins by gamma counting. The class given is cell-based. The procedure, abridged: (§2)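 hA3AR-CHO membranes (20 µg protein) with 0.5 nM [125I]I-AB-MECA and increasing ligand concentrations in 50 mM Tris-HCl pH 7.4, 10 mM MgCl2, 1 mM EDTA; 25 °C, 60 min. Nonspecific binding: 10 µM NECA. Filtered on GF/B, washed three times with ice-cold buffer, gamma-counted.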

Assay [6] has as its target T2, Adenosine receptor A2a. As to the kind of experiment: Displacement of [3H]CGS21680 from human adenosine A2A receptor expressed in HEK293 cells at 10 uM after 60 mins by […]. It is filed as cell-based. The procedure, abridged:
(§3)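 HEK-293 cells stably expressing human A2AAR. Membranes at 20 µg/tube were incubated with [3H]CGS21680 at 25 °C for 60 min in 50 mM Tris-HCl pH 7.4 with 10 mM MgCl2. Nonspecific binding was defined with 10 µM NECA, and reactions were stopped by GF/B filtration.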

Assay [7] addresses T6, Adenosine receptor A1 (Homo sapiens) (UniProt P30542).
T6 sequence (whole entry): T4 sequence (P30542 whole entry)
As to the kind of experiment: Displacement of [3H]R-PIA from human recombinant adenosine A1 receptor expressed in CHO cells at 10 uM after 60 mins by […]. The class given is cell-based. The essentials:
as §1

Assay [8] deals with T2, Adenosine receptor A2a. The assay can be described thus: Displacement of [3H]CGS21680 from human adenosine A2A receptor expressed in HEK293 cells after 60 mins by […]. It is filed as cell-based. The procedure, abridged: as §3
Assay [9] addresses T1, Adenosine receptor A3 (Homo sapiens). As to the kind of experiment: Displacement of [125I]I-AB-MECA from human adenosine A3 receptor expressed in CHO cells at 10 uM after 60 mins by gamma counting. The class given is cell-based. The procedure, abridged: as §2
The next assay has as its system Rattus norvegicus. As to the kind of experiment: Antiinflammatory activity in Sprague-Dawley rat assessed as reduction in carrageenan-induced paw edema at 20 mg/kg, ip administered 30 mins before carrageenan challenge measured after 4 hrs by plethysmometer analysis. Further details: scale not given: the % may be the effect or the level left. To be noted: route intraperitoneal. The class given is functional. The essentials:
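Male Sprague-Dawley rats (140–160 g, 5 weeks), acclimatized one week. Compound at 20 mg/kg given ip in 5% cremophor/5% ethanol in PBS; vehicle as control. After 30 min, 0.1 mL 1% carrageenan in saline was injected subplantar into the right hind paw, with saline in the left. Paw volume was read by plethysmometer at 0–24 h, 4 h included. Mean ± SD, ANOVA.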
For orientation: The carrageenan paw model is a standard test of acute inflammation.

Usually inhibition stands for the change of the read-out against control, counted positive when it falls. What is called Kb is the equilibrium dissociation constant of an antagonist, usually derived from a functional assay. As a reminder, the EC50 is the concentration giving half of the maximal effect. `CCCC/C=C/c1nc(N)c2ncn([C@@H]3SC[C@@H](O)[C@H]3O)c2n1`: the inhibition in assay [1] is 10.7%. In addition, the Kb in [2] came to 23.9 nM. Also, the Activity on Adenosine receptor A2a [3] was 109%; in assay [5] it was 3.6%. For the same compound, on Adenosine receptor A2a [4], the concentration for a half-maximal effect (EC50) is 20.6 nM.
In general, Ki refers to the equilibrium dissociation constant of an inhibitor or competing ligand from its target. Turning to `CCCCC#Cc1nc2c(N)ncnc2n1[C@@H]1OC[C@@H](O)[C@H]1O`, the Ki at Adenosine receptor A1 was found to be 290 nM; on Adenosine receptor A3 it was 31.7 nM. Further, the inhibition stood at 27.2% on Adenosine receptor A2a [6] and 24.5% in [1].
For the compound `CCCCC#Cc1nc(NCc2cccc(F)c2)c2ncn([C@@H]3OC[C@@H](O)[C@H]3O)c2n1`, the affinity on Adenosine receptor A3 corresponds to a Ki of 570 nM. For the same compound, the figures for the inhibition (in assay [7]; at Adenosine receptor A2a [6]; in [1]) were 9%, 25% and 29.5%, respectively.
`CCCCCCc1nc(N)c2ncn([C@@H]3OC[C@@H](O)[C@H]3O)c2n1` gave a Ki on Adenosine receptor A2a [8] of 2160 nM. The inhibition in [7] was 10%; in [9] it was 39%; in assay [1] it was 22.3%.
`CCCCC#Cc1nc(NCc2cccc(F)c2)c2ncn([C@@H]3SC[C@@H](O)[C@H]3O)c2n1` yielded a Ki at Adenosine receptor A3 of 150 nM. The figures for the inhibition (in assay [7]; at Adenosine receptor A2a [6]; in assay [1]) were 24%, 46% and 47.6%, respectively.
Take `CCCC/C=C/c1nc(N)c2ncn([C@@H]3OC[C@@H](O)[C@H]3O)c2n1`: the inhibition constant Ki on Adenosine receptor A2a [8] stood at 178 nM; on Adenosine receptor A3, 218 nM. Moreover, the inhibition turned out to be 31.9% in assay [7] and 42.6% in [1]. The Activity on Adenosine receptor A2a [3] was 83%; in assay [5], 1.8%.
For `CCCCC#Cc1nc(NCc2cccc(Cl)c2)c2ncn([C@@H]3OC[C@@H](O)[C@H]3O)c2n1`, affinity on Adenosine receptor A3 was put at a Ki of 150 nM. The inhibition stood at 9% in assay [7], 42% on Adenosine receptor A2a [6] and 39.7% in assay [1].
`CCCCCCc1nc2c(N)ncnc2n1[C@@H]1OC[C@@H](O)[C@H]1O`: the inhibition in assay [7] turned out to be 18.1%; at Adenosine receptor A2a [6], 5.8%; in [9], 24.7%; in [1], 12.9%.
Consider `CCCCC#Cc1nc(N)c2ncn([C@@H]3OC[C@@H](O)[C@H]3O)c2n1`, for which the Ki at Adenosine receptor A1 came to 740 nM; at Adenosine receptor A2a [8], 63.2 nM; at Adenosine receptor A3 it was 138 nM. Also, the inhibition in assay [1] was 17.4%. In addition, the Activity is 89.9% at Adenosine receptor A2a [3] and 1.9% in assay [5]. The EC50 on Adenosine receptor A2a [4] is 80.3 nM.
Turning to `CCCCC#Cc1nc2c(N)ncnc2n1[C@@H]1SC[C@@H](O)[C@H]1O`, the inhibition in [1] was found to be 1.7%. For the same compound, the Activity in [5] amounted to 7%.
With `CCCCC#Cc1nc(N)c2ncn([C@@H]3SC[C@@H](O)[C@H]3O)c2n1`, in assay [1], the inhibition is 2.8%. Further, the Activity with Rattus norvegicus came to 51.1%.
Take `CCCCC#Cc1nc(NCc2cccc(Br)c2)c2ncn([C@@H]3OC[C@@H](O)[C@H]3O)c2n1`: the affinity on Adenosine receptor A3 corresponds to a Ki of 67 nM. Moreover, the inhibition in assay [7] was 12%; on Adenosine receptor A2a [6] it was 27%; in [1], 37.2%.
`CCCCC#Cc1nc(NCc2cccc(I)c2)c2ncn([C@@H]3OC[C@@H](O)[C@H]3O)c2n1` yielded a Ki on Adenosine receptor A3 of 220 nM. In addition, the inhibition worked out at 18% in assay [7], 32% at Adenosine receptor A2a [6] and 31.5% in assay [1].
Take `CCCC/C=C/c1nc2c(N)ncnc2n1[C@@H]1SC[C@@H](O)[C@H]1O`: the inhibition in assay [1] came out at 6.1%.
For the compound `CCCCC#Cc1nc(NCc2cccc(Cl)c2)c2ncn([C@@H]3SC[C@@H](O)[C@H]3O)c2n1`, the Ki on Adenosine receptor A2a [8] came out at 3730 nM; at Adenosine receptor A3, 24 nM. Besides, the inhibition came to 25% in assay [7] and 47.2% in [1].
The corresponding values for `CCCCC#Cc1nc(NCc2cccc(I)c2)c2ncn([C@@H]3SC[C@@H](O)[C@H]3O)c2n1` are 4890 nM, 39 nM, 15% and 40%.
For `COc1ccc2c(c1)c(CC(=O)O)c(C)n2C(=O)c1ccc(Cl)cc1` [INDOMETHACIN], the Activity with Rattus norvegicus worked out at 49.7%.
Regarding `CCCC/C=C/c1nc2c(N)ncnc2n1[C@@H]1OC[C@@H](O)[C@H]1O`, the Ki on Adenosine receptor A1 came to 500 nM; on Adenosine receptor A3, 94.2 nM. In addition, the inhibition at Adenosine receptor A2a [6] is 27.3%; in assay [1], 19.5%.
Consider `CCCCC#Cc1nc(NCc2cccc(Br)c2)c2ncn([C@@H]3SC[C@@H](O)[C@H]3O)c2n1`, for which the inhibition constant (Ki) amounted to 3910 nM at Adenosine receptor A2a [8] and 24 nM at Adenosine receptor A3. Also, the inhibition in assay [7] came out at 12%; in assay [1], 25.2%.
